A selection: hits, their analogues and other compounds. The true share with any hit is near 1.3%.
AF4-AF9 inh: inhibitors of AF4 peptide binding to AF9, primary screen, biochemical, AlphaScreen, biotin-AF4 peptide, FLAG-AF9, single point | Protein AF-9 (Homo sapiens), P42568 | inhibition, % at 10 µM | actives 0.47% (n = 350,000);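 active = every replicate reaching a set inhibition limit, whatever the replicate mean, cut at about 25% in these data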
Target sequence (P42568 whole entry, looked up): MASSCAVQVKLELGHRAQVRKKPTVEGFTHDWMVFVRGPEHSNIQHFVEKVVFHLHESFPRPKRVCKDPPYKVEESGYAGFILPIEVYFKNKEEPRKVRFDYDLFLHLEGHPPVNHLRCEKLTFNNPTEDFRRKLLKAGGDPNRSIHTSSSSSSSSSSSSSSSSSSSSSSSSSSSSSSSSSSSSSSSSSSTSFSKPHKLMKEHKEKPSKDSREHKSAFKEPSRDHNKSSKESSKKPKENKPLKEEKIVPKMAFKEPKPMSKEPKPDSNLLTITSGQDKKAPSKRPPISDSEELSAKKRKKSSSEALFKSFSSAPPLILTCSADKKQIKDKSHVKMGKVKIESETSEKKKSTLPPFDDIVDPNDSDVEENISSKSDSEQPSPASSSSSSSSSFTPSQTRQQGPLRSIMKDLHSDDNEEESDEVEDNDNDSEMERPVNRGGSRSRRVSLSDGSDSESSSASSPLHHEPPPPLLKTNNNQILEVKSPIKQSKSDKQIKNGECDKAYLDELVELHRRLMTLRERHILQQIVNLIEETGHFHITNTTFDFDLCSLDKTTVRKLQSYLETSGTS
Xi reactivation: activators of inactive X chromosome reactivation, primary screen, imaging, XiGFP fibroblasts, GFP high-content imaging, set 2 | activation, % at 7.58 µM | actives 0.055% (n = 360,000) | XiGFP mouse fibroblasts, % GFP-positive cells imaging, 3 d; cells co-treated with 5-aza-dC sensitizer; scaled so ellipticine positive control = 100%;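 active = mean normalized replicate activation at least 10% and every replicate at or above 10%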
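Material: XiGFP fibroblasts, SV40-immortalized; Buffer or medium: DMEM containing 5-aza-dC; Compound dosing: single point; Times: 3 days compound exposure.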
S100A4 inh HTS: inhibitors of S100A4-myosin IIA peptide binding, primary screen, biochemical, fluorescence polarization, TAMRA-MyoIIA peptide; Protein S100-A4 (Homo sapiens), P26447; actives 0.14% (n = 360,000); inhibition, % at 10.7 µM; AID 652163, 2013;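 active = mean inhibition of at least 70% across replicates, with every replicate also reaching that level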
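Test system: S100A4 monomer protein; Medium: HEPES pH 7.2 with CaCl2, KCl, NaCl, DTT, Triton; Probe or stimulus: TAMRA-labelled myosin IIA heavy-chain peptide probe, 5 nM; Doses: one dose per compound; Times: polarization read 5 min after assay mix addition, stable 5–60 min; Benchmarks: neutral control DMSO, positive control TFP.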
RAD52 anneal inh: RAD52 DNA annealing inhibitors, primary screen, biochemical, FRET, single point, set 2; recombinant RAD52 DNA annealing, FRET fluorescence; inhibition, % at 18.7 µM; actives 0.46% (n = 360,000); AID 651710, 2012;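 active = every replicate showing at least 50% inhibition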
CASP6 VEID inh: human caspase-6 inhibitors, primary screen, biochemical, VEID-R110 fluorescence, single point, set 2; P55212; purified caspase-6, Z-VEID-R110 cleavage fluorescence; inhibition, % at 12.5 µM; actives 0.53% (n = 350,000);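 active = mean inhibition across replicates at least about 35%, with every replicate also reaching that limit, limit read from the data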
RAD54 branch: inhibitors of human RAD54 branch migration, primary screen, biochemical, fluorescence, single point; DNA repair and recombination protein RAD54-like (Homo sapiens), Q92698; RAD54 Holliday junction branch migration, FAM/BHQ fluorescence; inhibition, % at 10.4 µM; actives 0.14% (n = 360,000); AID 602329, 2012;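 active = mean normalized replicate activity at least 40 and at least half of replicates scoring 40 or more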;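 also: inhibitors cause a drop in the FAM fluorescence signal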
Hits are given with their value; . = inactive; / = no result given.

SMILES	AF4-AF9 inh	Xi reactivation	S100A4 inh HTS	RAD52 anneal inh	CASP6 VEID inh	RAD54 branch
CC(C)NC(=O)N(C)C[C@H]1OCc2cn(nn2)CCCC(=O)N([C@@H](C)CO)C[C@@H]1C	.	.	.	.	.	.
Cc1ccc(/C=C(\CCC(=O)O)c2nc3ccccc3s2)cc1[N+](=O)[O-]	.	.	.	.	.	.
Cc1ccc(C)c(OCc2nc3ccccc3[nH]2)c1	.	.	.	.	.	.
C[C@@H]1CCCCO[C@@H](CN(C)C(=O)CCC(F)(F)F)[C@H](C)CN([C@@H](C)CO)C(=O)c2cc(NC(=O)c3ccccc3)ccc2O1	.	.	.	.	.	.
FC(F)(F)c1ccccc1NC(=S)Nc1cccc2cnccc12	.	.	.	.	37	/
C[C@@H]1CN([C@H](C)CO)C(=O)Cc2cc(NC(=O)Cc3cn(C)c4ccccc34)ccc2O[C@@H]1CN(C)S(=O)(=O)c1ccc(F)cc1	.	.	.	.	.	.
CN(C)CCNc1ccc(CO)c2sc3ccc(O)cc3c(=O)c12	.	.	.	.	.	/
CN1CCN(C(=O)/C=C/c2ccc([N+](=O)[O-])o2)CC1	.	.	.	.	.	.
Cc1noc(C)c1NC(=O)N(C)C[C@H]1OCCCC[C@H](C)Oc2ccc(NC(=O)NC(C)C)cc2C(=O)N([C@H](C)CO)C[C@@H]1C	.	.	.	.	.	.
Cc1c(C=O)c(Cl)n(C)c(=O)c1C#N	.	.	.	.	51	/
O=C(C[C@@H]1CC[C@@H]2[C@H](COC[C@H](O)CN2S(=O)(=O)c2ccccc2)O1)NCC1CCCCC1	.	.	.	.	.	.
O=C1c2ccccc2C(=O)c2c(O)c(O)cc(O)c21	.	.	.	.	41	.
O=C(C[C@H]1CC[C@H]2[C@@H](COC[C@@H](O)CN2S(=O)(=O)c2ccc(F)cc2)O1)NCC1CCCCC1	.	.	.	.	.	.
Cc1cccc2c(N)c3c(nc12)CCCC3 (tested in a mixture with another compound)	.	.	.	.	.	.
COc1ccc2c3c(n(C)c2c1)[C@H](CO)NCC31CCN(Cc2ccc(-c3ccccn3)cc2)CC1	30.3	.	.	82.3	/	/
C/C=C/C(=O)N1CC2(CC(c3cccc(NC(=O)CC)c3)=NO2)C[C@H]1C(N)=O (stereo not given in full)	/	.	.	.	/	.
C[C@H](CO)N1C[C@H](C)[C@@H](CN(C)Cc2ccncc2)Oc2ccc(NC(=O)Cc3cn(C)c4ccccc34)cc2CC1=O	.	.	.	.	.	.
COc1cccc(NC(=O)Nc2ccc3c(c2)OC[C@@H](C)NC[C@H](C)[C@@H](OC)CN(C)C3=O)c1	.	.	.	76	.	.
C[C@@H]1CN([C@H](C)CO)C(=O)c2cc(C3=CCCCC3)cnc2O[C@@H]1CN(C)S(=O)(=O)c1cn(C)cn1	.	.	.	.	.	.
O=C(O)CN1C(=O)/C(=C\c2ccccc2OCc2ccccc2)SC1=S	.	.	.	.	.	.
C[C@@H]1CCCCO[C@H](CN(C)Cc2ccc(C(F)(F)F)cc2)[C@H](C)CN([C@H](C)CO)C(=O)c2cc(NS(=O)(=O)c3cn(C)cn3)ccc2O1	.	.	.	.	.	.
COc1cccc(C(=O)Nc2ccc3c(c2)C(=O)N(C)C[C@H](OC)[C@H](C)CN(C)[C@H](C)CO3)c1	.	.	.	.	/	.
O=C(O)Cc1ccc(N=Nc2c(O)c(C(=O)O)cc3ccccc23)cc1	.	.	.	.	40	.
Oc1ccc(Cc2ccccc2)c2cccnc12	56.8	.	.	.	.	.
CC1=CC(=O)C=CC1=Nc1ccc(N(C)C)cc1	91.3	.	.	.	.	/

High-throughput results (PubChem BioAssay)
